pEC50, pIC50: −log10 of the molar value.
Key:
[1] = test system: SW-620; test: Growth inhibition of human SW620 cells at 100 uM after 72 hrs by SRB assay; format: functional; details: for inhibition of growth at 100 µM: Homo sapiens, SW-620, 72 h, read-out: GI
Summary of the method: (§1)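 SRB read-out on adherent cells seeded in 96-well plates. Single-agent exposure at 100 μM for 72 h. Cells fixed in trichloroacetic acid for 1 h at 4 °C, stained with 0.4% (w/v) SRB for 20 min at room temperature, washed with 1% acetic acid. Bound dye solubilized in 10 mM Tris, absorbance read at 540 nm. Percent proliferation inhibition reported; means of two independent experiments.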

[2] = test system: MDA-MB-468; test: Growth inhibition of human MDA-MB-468 cells after 72 hrs by SRB assay; format: functional, cell-based
[3] = target: Poly [ADP-ribose] polymerase 2 (Homo sapiens, UniProt Q9UGN5); test: Inhibition of PARP-2 (unknown origin) after 1 hr in presence of NAD+/biotinylated NAD+/slDNA by ELISA
Poly [ADP-ribose] polymerase 2, sequence (Q9UGN5 whole entry): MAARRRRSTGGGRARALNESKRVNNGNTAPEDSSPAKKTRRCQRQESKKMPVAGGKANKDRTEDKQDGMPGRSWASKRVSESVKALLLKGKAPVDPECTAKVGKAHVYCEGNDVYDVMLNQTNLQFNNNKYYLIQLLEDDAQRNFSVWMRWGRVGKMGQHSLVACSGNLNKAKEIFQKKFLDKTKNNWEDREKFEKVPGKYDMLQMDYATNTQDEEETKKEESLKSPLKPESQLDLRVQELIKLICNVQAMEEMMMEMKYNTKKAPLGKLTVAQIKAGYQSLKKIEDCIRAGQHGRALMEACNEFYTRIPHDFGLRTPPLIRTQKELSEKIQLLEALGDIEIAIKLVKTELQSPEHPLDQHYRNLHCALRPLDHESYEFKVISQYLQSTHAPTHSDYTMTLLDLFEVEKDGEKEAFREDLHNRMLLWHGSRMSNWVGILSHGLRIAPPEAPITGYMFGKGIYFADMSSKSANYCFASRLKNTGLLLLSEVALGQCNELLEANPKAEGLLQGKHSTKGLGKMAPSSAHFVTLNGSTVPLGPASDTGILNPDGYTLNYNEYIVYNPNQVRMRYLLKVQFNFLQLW

[4] = target: T1, Poly [ADP-ribose] polymerase 1 (Homo sapiens, UniProt P09874); test: Inhibition of PARP-1 (unknown origin) after 1 hr in presence of NAD+/biotinylated NAD+/slDNA by ELISA
T1 sequence (P09874 whole entry): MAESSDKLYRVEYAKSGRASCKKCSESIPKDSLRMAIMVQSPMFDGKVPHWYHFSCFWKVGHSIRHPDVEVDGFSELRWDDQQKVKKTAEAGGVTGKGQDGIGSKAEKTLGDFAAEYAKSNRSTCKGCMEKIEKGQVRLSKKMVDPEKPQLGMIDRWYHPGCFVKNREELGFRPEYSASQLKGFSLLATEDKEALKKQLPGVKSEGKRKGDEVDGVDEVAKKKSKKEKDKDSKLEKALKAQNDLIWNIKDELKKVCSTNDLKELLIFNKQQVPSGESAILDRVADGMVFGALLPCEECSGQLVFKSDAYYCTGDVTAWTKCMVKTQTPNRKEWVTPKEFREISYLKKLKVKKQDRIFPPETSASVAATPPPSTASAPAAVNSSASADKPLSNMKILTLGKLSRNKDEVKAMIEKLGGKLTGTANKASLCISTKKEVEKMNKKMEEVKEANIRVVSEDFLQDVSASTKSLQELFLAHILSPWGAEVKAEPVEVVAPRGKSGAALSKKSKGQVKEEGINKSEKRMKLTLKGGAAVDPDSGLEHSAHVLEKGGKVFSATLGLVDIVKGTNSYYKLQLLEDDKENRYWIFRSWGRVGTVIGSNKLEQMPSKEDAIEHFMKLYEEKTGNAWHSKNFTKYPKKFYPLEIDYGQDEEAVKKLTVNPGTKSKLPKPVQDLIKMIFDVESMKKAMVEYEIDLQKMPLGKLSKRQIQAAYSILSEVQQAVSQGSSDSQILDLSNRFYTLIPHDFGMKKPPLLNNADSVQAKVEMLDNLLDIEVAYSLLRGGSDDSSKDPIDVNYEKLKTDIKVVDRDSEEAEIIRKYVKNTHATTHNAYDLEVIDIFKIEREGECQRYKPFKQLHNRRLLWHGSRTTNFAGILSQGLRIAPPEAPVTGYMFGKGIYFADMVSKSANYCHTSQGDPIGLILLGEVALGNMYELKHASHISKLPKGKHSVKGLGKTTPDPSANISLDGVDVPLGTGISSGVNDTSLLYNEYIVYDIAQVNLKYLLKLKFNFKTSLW

[5] = test system: MDA-MB-468; test: Growth inhibition of human MDA-MB-468 cells at 100 uM after 72 hrs by SRB assay; format: functional; details: for inhibition of growth at 100 µM: Homo sapiens, MDA-MB-468, 72 h, read-out: GI; summary of the method: as §1
[6] = test system: SW-620; test: Growth inhibition of human SW620 cells after 72 hrs by SRB assay; format: functional, cell-based
[7] = target: T1, Poly [ADP-ribose] polymerase 1
[8] = target: T1, Poly [ADP-ribose] polymerase 1; details: MDA-MB-468
[9] = target: T1, Poly [ADP-ribose] polymerase 1; details: A549
[10] = target: T1, Poly [ADP-ribose] polymerase 1; test: Inhibition of PARP-1 (unknown origin) at 100 nM after 1 hr in presence of NAD+/biotinylated NAD+/slDNA by ELISA
Summary of the method: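 Histone-coated wells (20 μg/mL in PBS pH 7.4, 4 °C overnight). Reaction buffer 50 mM Tris, 2 mM MgCl2, pH 8.0, with 100 μM NAD+, 25 μM biotinylated NAD+ and 200 nM slDNA. Started with PARP-1 (50 ng/well), 1 h at 30 °C. Detection by streptavidin-HRP for 30 min at 30 °C, then H2O2/luminol in citrate buffer pH 5.4, luminescence read. Inhibition % = (control−treated)/control ×100.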

Row | SMILES | inhibition of growth at 100 µM [1] [%] | pIC50 [4] | inhibition of growth at 100 µM [5] [%] | other results
1 | O=C1NCCn2c(-c3ccc(N4CCNCC4)cc3)nc3cncc1c32 | 15 | 7.70 | 57 | pEC50 ([2]; Homo sapiens, MDA-MB-468, 72 h): 4.03; pIC50 [3]: 8.26
2 | CN1CCN(c2ccc(-c3nc4cncc5c4n3CCNC5=O)cc2)CC1 | – | 6.86 | – | –
3 | O=C1NCCn2c(-c3ccc(CN4CCCC4)cc3)nc3cncc1c32 | – | 7.70 | – | –
4 | C[C@]1(c2nc3c(C(N)=O)cccc3[nH]2)CCCN1 [VELIPARIB] | – | – | – | growth inhibition (GI) [1]: 95%; pEC50 ([6]; sw-620): 4.57; pEC50 ([2]; mda-mb-468): 4.37; PF50 [7]: 3.1; PF50 [8]: 1.2; PF50 [9]: 1.5; growth inhibition (GI) [5]: 69%
5 | CC(C)(C)NCc1ccc(-c2nc3cncc4c3n2CCNC4=O)cc1 | – | 7.12 | – | –
6 | CCCCN1CCC(c2nc3cncc4c3n2CCNC4=O)CC1 | 67 | 7.68 | 47 | pEC50 ([6]; Homo sapiens, SW-620, 72 h): 4.02
7 | CC(C)CN1CCC(c2nc3cncc4c3n2CCNC4=O)CC1 | 77 | 7.55 | 53 | pEC50 ([6]; Homo sapiens, SW-620, 72 h): 4.28; pEC50 ([2]; Homo sapiens, MDA-MB-468, 72 h): 4.72; pIC50 [3]: 8.11
8 | O=C1NCCn2c(-c3ccc(CN4CCCCC4)cc3)nc3cncc1c32 | – | 7.54 | – | –
9 | CCCN1CCC(c2nc3cncc4c3n2CCNC4=O)CC1 | 41 | 7.72 | 30 | –
10 | O=C1NCCn2c(-c3ccccc3)nc3cncc1c32 | – | 6.96 | – | –
11 | O=C1NCCn2c(C3CCN(Cc4ccccc4)CC3)nc3cncc1c32 | – | 6.99 | – | –
12 | O=C1NCCn2c(C3CCN(C(=O)c4ccccc4)CC3)nc3cncc1c32 | – | – | – | inhibition [10]: < 10%
13 | CN(C)Cc1ccc(-c2nc3cncc4c3n2CCNC4=O)cc1 | – | 7.55 | – | –
14 | O=C1NCCn2c(C3CCNCC3)nc3cncc1c32 | 25 | 7.27 | 32 | –
15 | O=C1NCCn2c(C3CCN(C(=O)c4cccc(Cl)c4)CC3)nc3cncc1c32 | – | – | – | inhibition [10]: < 10%
16 | CNCc1ccc(-c2nc3cncc4c3n2CCNC4=O)cc1 | 80 | 7.89 | 71 | pEC50 ([6]; Homo sapiens, SW-620, 72 h): 4.05; pEC50 ([2]; Homo sapiens, MDA-MB-468, 72 h): 4.09; pIC50 [3]: 8.14
17 | CC(C)NCc1ccc(-c2nc3cncc4c3n2CCNC4=O)cc1 | – | 7.24 | – | –
18 | CCNCc1ccc(-c2nc3cncc4c3n2CCNC4=O)cc1 | 94 | 7.96 | 82 | pEC50 ([6]; Homo sapiens, SW-620, 72 h): 4.63; pEC50 ([2]; Homo sapiens, MDA-MB-468, 72 h): 5.34; pIC50 [3]: 8.00
19 | O=C1NCCn2c(C3CCN(C(=O)C4CC4)CC3)nc3cncc1c32 | – | – | – | inhibition [10]: < 10%
20 | CC(C)N1CCC(c2nc3cncc4c3n2CCNC4=O)CC1 | – | 7.04 | – | –
21 | O=C1NCCn2c(C3CCN(C(=O)c4ccc(Cl)cc4)CC3)nc3cncc1c32 | – | – | – | inhibition [10]: < 10%
22 | CC(=O)N1CCC(c2nc3cncc4c3n2CCNC4=O)CC1 | – | – | – | inhibition [10]: < 10%
23 | O=C1NCCn2c(C3CCN(C(=O)c4ccccc4Cl)CC3)nc3cncc1c32 | – | – | – | inhibition [10]: < 10%

Reference: ChEMBL document CHEMBL4431370, “Novel tricyclic poly (ADP-ribose) polymerase-1/2 inhibitors with potent anticancer chemopotentiating activity: Design, synthesis and biological evaluation” (Bioorg Med Chem, 2016)
